Data taken from ChEMBL document CHEMBL4673301, “Design, synthesis, and anti-proliferative evaluation of new quinazolin-4(3H)-ones as potential VEGFR-2 inhibitors” (Bioorg Med Chem, 2021).

Experiments:
[1] = system: MCF7; test: Antiproliferative activity against human MCF7 cells assessed as reduction in cell viability incubated for 24 hrs by MTT assay; type: functional, cell-based; details: MCF7, 24 h
In short: (§1)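 Cells from ATCC grown in RPMI-1640 with 10% FBS, penicillin 100 unit/ml and streptomycin 100 μg/ml at 37 °C, 5% CO2. Seeded at 1.0 x 10^4 cells/well for 48 h, then exposed to a range of compound concentrations for 24 h. MTT (5 mg/ml) added for 4 h, formazan dissolved in DMSO, A570 read. Viability taken as % of untreated. Duplicate wells, at least three independent IC50 determinations.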

[2] = system: HCT-116; test: Antiproliferative activity against human HCT-116 cells assessed as reduction in cell viability incubated for 24 hrs by MTT assay; type: functional, cell-based; details: HCT-116, 24 h; in short: as §1
[3] = system: HepG2; test: Antiproliferative activity against human HepG2 cells assessed as reduction in cell viability incubated for 24 hrs by MTT assay; type: functional, cell-based; details: HepG2, 24 h; in short: as §1
[4] = molecular target: Vascular endothelial growth factor receptor 2 (Homo sapiens, UniProt P35968)
[5] = system: MCF7; test: Potency index, ratio of IC50 of sorafenib to IC50 of compound for antiproliferative activity against human MCF7 cells assessed as reduction in cell viability incubated for 24 hrs by MTT assay; type: functional
[6] = system: HCT-116; test: Potency index, ratio of IC50 of sorafenib to IC50 of compound for antiproliferative activity against human HCT-116 cells assessed as reduction in cell viability incubated for 24 hrs by MTT assay; type: functional
[7] = system: HepG2; test: Potency index, ratio of IC50 of sorafenib to IC50 of compound for antiproliferative activity against human HepG2 cells assessed as reduction in cell viability incubated for 24 hrs by MTT assay; type: functional
[8] = system: MCF7; test: Potency index, ratio of IC50 of doxorubicin to IC50 of compound for antiproliferative activity against human MCF7 cells assessed as reduction in cell viability incubated for 24 hrs by MTT assay; type: functional
[9] = system: HCT-116; test: Potency index, ratio of IC50 of doxorubicin to IC50 of compound for antiproliferative activity against human HCT-116 cells assessed as reduction in cell viability incubated for 24 hrs by MTT assay; type: functional
[10] = system: HepG2; test: Potency index, ratio of IC50 of doxorubicin to IC50 of compound for antiproliferative activity against human HepG2 cells assessed as reduction in cell viability incubated for 24 hrs by MTT assay; type: functional

Sequence of Vascular endothelial growth factor receptor 2 (P35968 whole entry): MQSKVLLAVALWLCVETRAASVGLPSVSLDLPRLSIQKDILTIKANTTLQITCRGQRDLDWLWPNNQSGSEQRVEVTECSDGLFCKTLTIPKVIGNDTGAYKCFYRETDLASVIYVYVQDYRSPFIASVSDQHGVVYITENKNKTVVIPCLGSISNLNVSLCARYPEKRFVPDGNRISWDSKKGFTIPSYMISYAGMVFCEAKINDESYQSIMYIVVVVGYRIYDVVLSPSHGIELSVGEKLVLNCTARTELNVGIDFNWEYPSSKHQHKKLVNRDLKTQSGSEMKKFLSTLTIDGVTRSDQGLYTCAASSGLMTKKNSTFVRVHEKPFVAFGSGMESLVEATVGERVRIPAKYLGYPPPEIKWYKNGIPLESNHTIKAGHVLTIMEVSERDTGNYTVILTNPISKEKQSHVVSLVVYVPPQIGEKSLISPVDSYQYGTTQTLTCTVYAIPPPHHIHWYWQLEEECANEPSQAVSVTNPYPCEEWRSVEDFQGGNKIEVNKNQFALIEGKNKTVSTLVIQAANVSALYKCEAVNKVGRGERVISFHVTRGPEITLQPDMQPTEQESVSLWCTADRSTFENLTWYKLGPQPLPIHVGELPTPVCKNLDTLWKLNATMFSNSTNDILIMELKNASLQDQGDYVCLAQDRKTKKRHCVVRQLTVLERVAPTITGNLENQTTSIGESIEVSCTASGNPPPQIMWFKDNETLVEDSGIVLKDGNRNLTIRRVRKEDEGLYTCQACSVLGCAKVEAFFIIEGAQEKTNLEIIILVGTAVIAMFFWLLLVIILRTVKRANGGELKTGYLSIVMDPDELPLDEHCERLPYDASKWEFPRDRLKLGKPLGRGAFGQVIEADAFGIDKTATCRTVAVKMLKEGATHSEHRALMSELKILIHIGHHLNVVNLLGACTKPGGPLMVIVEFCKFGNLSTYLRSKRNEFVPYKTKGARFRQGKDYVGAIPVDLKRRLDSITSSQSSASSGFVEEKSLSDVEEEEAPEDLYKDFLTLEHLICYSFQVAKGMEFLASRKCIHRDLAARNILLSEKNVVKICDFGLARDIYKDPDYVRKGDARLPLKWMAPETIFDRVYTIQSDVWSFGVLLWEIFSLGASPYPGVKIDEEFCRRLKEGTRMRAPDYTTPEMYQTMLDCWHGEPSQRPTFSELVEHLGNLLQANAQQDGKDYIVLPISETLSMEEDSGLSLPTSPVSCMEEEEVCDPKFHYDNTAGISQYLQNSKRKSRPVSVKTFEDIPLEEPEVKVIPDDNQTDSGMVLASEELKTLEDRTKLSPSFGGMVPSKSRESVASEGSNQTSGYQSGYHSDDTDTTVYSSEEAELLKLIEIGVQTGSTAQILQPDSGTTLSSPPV

Compound	IC50 [1] [µM]	IC50 [2] [µM]	IC50 [3] [µM]	IC50 [4] [µM]	Ratio IC50 [5]	Ratio IC50 [6]	Ratio IC50 [7]	Ratio IC50 [8]	Ratio IC50 [9]	Ratio IC50 [10]
Cc1ccc(-n2c(SCC(=O)Nc3ccc(C(=O)NC4CCCCC4)cc3)nc3ccccc3c2=O)cc1	24.9	14.1	16.5	–	–	–	–	–	–	–
C/C(=N\NC(=O)c1cccc(Cl)c1)c1ccc(NC(=O)CSc2nc3ccccc3c(=O)n2-c2ccc(C)cc2)cc1	40.9	30.4	33.8	–	–	–	–	–	–	–
C/C(=N\NC(=O)c1cc([N+](=O)[O-])ccc1Cl)c1ccc(NC(=O)CSc2nc3ccccc3c(=O)n2-c2ccc(C)cc2)cc1	3.91	1.68	1.88	0.452	1.84	5.59	3.88	1.96	5.73	4.39
CC(=O)NS(=O)(=O)c1ccc(NC(=O)CSc2nc3ccccc3c(=O)n2-c2ccc(C)cc2)cc1	6.79	6.14	4.19	0.721	–	–	–	–	–	–
Cc1ccc(-n2c(SCC(=O)Nc3ccc(S(=O)(=O)Nc4nc(C)cc(C)n4)cc3)nc3ccccc3c2=O)cc1	7.1	5.24	6.76	0.707	–	–	–	–	–	–
C/C(=N\NC(N)=S)c1ccc(NC(=O)CSc2nc3ccccc3c(=O)n2-c2ccc(C)cc2)cc1	9.89	8.32	8.38	1	–	–	–	–	–	–
Cc1ccc(-n2c(SCC(=O)Nc3ccc(S(=O)(=O)Nc4ccccn4)cc3)nc3ccccc3c2=O)cc1	30.6	24.1	30	–	–	–	–	–	–	–
COc1cccc2c1C(=O)c1c(O)c3c(c(O)c1C2=O)C[C@@](O)(C(=O)CO)C[C@@H]3O[C@H]1C[C@H](N)[C@H](O)[C@H](C)O1 [DOXORUBICIN]	–	9.63	–	–	–	–	–	–	–	–
CNC(=O)c1cc(Oc2ccc(NC(=O)Nc3ccc(Cl)c(C(F)(F)F)c3)cc2)ccn1 [SORAFENIB]	7.21	9.4	7.31	–	–	–	–	–	–	–

More lines, main results first:

IC50 [1] [µM]	IC50 [2] [µM]	IC50 [3] [µM]	IC50 [4] [µM]	Compound	Ratio IC50 [5]	Ratio IC50 [6]	Ratio IC50 [7]	Ratio IC50 [8]	Ratio IC50 [9]	Ratio IC50 [10]
35.9	29	30.5	–	C/C(=N\NC(=O)c1ccccc1)c1ccc(NC(=O)CSc2nc3ccccc3c(=O)n2-c2ccc(C)cc2)cc1	–	–	–	–	–	–
14.4	10.8	11.7	1.07	Cc1ccc(-n2c(SCC(=O)Nc3ccc(C(=O)NNC(=O)c4ccccc4O)cc3)nc3ccccc3c2=O)cc1	–	–	–	–	–	–
18.3	13.4	17.4	1.4	Cc1ccc(-n2c(SCC(=O)Nc3ccc(C(=O)NCc4ccccc4)cc3)nc3ccccc3c2=O)cc1	–	–	–	–	–	–
16.1	9.4	12.1	1.21	Cc1ccc(-n2c(SCC(=O)Nc3ccc(C(=O)NNc4ccccc4)cc3)nc3ccccc3c2=O)cc1	–	–	–	–	–	–
13.5	8.27	12.3	1.78	CC(=O)c1ccc(NC(=O)CSc2nc3ccccc3c(=O)n2-c2ccc(C)cc2)cc1	–	–	–	–	–	–
26.9	16.6	21.8	1.37	Cc1ccc(-n2c(SCC(=O)Nc3ccc(C(=O)Nc4ccccc4)cc3)nc3ccccc3c2=O)cc1	–	–	–	–	–	–
23	17.1	22.6	–	C/C(=N\NC(=O)c1ccccc1Cl)c1ccc(NC(=O)CSc2nc3ccccc3c(=O)n2-c2ccc(C)cc2)cc1	–	–	–	–	–	–
23.7	17	21.5	–	CCOC(=O)c1ccc(NC(=O)c2ccc(NC(=O)CSc3nc4ccccc4c(=O)n3-c3ccc(C)cc3)cc2)cc1	–	–	–	–	–	–
5.99	3.67	4.12	0.685	Cc1ccc(-n2c(SCC(=O)Nc3ccc(C(=O)Nc4ccc(Cl)cc4)cc3)nc3ccccc3c2=O)cc1	–	–	–	–	–	–
28.4	17.4	19	–	Cc1ccc(NC(=O)c2ccc(NC(=O)CSc3nc4ccccc4c(=O)n3-c3ccc(C)cc3)cc2)cc1	–	–	–	–	–	–
15.4	12.4	11.9	1.06	C/C(=N\NC(=O)c1ccccc1O)c1ccc(NC(=O)CSc2nc3ccccc3c(=O)n2-c2ccc(C)cc2)cc1	–	–	–	–	–	–
44	37.1	41.6	–	C/C(=N\NC(=O)c1ccc(Cl)cc1)c1ccc(NC(=O)CSc2nc3ccccc3c(=O)n2-c2ccc(C)cc2)cc1	–	–	–	–	–	–
